The source of these data is ChEMBL document CHEMBL1811908, “Design of HIV-1 integrase inhibitors targeting the catalytic domain as well as its interaction with LEDGF/p75: a scaffold hopping approach using salicylate and catechol groups” (Bioorg Med Chem, 2011).

Where only a bound is given, the exact number is not on record here.

A short description of data set [1]: (§1) Cytotoxicity against human NCI-H630 cells after 72 hrs by MTT assay. Type of data set: cell-based. The note with it: NCI-H630 cells. The method in brief:
(§2)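 H630 colon cancer cells seeded, attached overnight, then continuously exposed to compound (DMSO stocks) for 72 h. MTT added to 0.5 mg/mL final, 4 h at 37°C; supernatant removed, DMSO added, absorbance read at 570 nm. IC50 taken from plot of log concentration versus percentage of cells killed.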

In data set [2] the target is T1, Human immunodeficiency virus type 1 integrase (Human immunodeficiency virus 1, UniProt Q7ZJM1). The data set is described as follows: Inhibition of wild-type HIV1 integrase 3'-processing activity using [32P]-5'-end-labeled 5'-GTGTGGAAAATCTCTAGCAGT-3' as substrate after 1 hr.
For data set [3], the target named is T1, Human immunodeficiency virus type 1 integrase. The data set is described as follows: Inhibition of wild-type HIV1 integrase strand transfer activity using [32P]-5'-end-labeled 5'-GTGTGGAAAATCTCTAGCAGT-3' as substrate after 1 hr.
A further data set has as its system NCI-H630. The description is as §1. The note with it: nci-h630, 72 h. The format is cell-based. The method in brief:
as §2

Data set [4] in a line: Inhibition of HIV1 His6-tagged integrase-LEDGF/p75 interaction after 30 mins by AlphaScreen assay. The method in brief: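 His6-tagged IN (300 nM final) preincubated with compound (0.1–100 μM) 30 min at 4°C in 25 mM Tris-HCl pH 7.4, 150 mM NaCl, 1 mM MgCl2, 0.01% Tween-20, 0.1% BSA; 100 nM Flag-LEDGF/p75 added, 1 h at 4°C. Ni-chelate acceptor and anti-Flag donor beads (20 μg/ml each) added, 1 h at 30°C; AlphaScreen emission read.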

T1 sequence (Q7ZJM1 whole entry): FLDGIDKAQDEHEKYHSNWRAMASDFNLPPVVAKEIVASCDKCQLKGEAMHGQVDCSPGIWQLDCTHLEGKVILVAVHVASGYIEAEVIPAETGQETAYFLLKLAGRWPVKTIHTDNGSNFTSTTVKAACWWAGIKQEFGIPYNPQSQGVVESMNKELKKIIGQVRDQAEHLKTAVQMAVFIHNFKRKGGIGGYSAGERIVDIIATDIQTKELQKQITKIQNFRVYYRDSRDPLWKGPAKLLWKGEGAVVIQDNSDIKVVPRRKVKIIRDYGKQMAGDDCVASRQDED

`O=C(O)c1cccc(OCc2ccccc2)c1O` had a cytotoxic concentration (CC50) at 72 h in data set [1] of over 40 µM. In addition, the concentration for half-maximal inhibition (IC50) in data set [2] and in data set [3] was over 100 µM each time.
In the case of `O=C(O)c1cccc(OCc2ccc(F)cc2)c1O`, in data set [1], the CC50 at 72 h is over 40 µM. The IC50 in data set [2] and in data set [3] was over 100 µM in each case.
In the case of `O=C(O)c1cccc(OCc2ccc3ccccc3c2)c1O`, the CC50 at 72 h in data set [1] is over 40 µM. Besides, the figures for the half-maximal inhibitory concentration (IC50) in data set [2] and in data set [3] were over 100 µM and 140 µM, respectively.
The like results for `O=C(O)c1ccc(OCc2ccccc2)cc1O` were, in that order, over 40 µM, over 100 µM and over 100 µM.
For `O=C(O)c1ccc(OCc2ccc(F)cc2)cc1O`, in that order: over 40 µM, over 100 µM and over 100 µM.
The like results for `O=C(O)c1cc(OCc2ccccc2)ccc1O` were, in that order, over 40 µM, over 100 µM and over 100 µM.
In data set [1], `O=C(O)c1cc(OCc2ccc(F)cc2)ccc1O` had a 50% cytotoxic concentration (CC50) at 72 h of over 40 µM. The IC50 in data set [2] and in data set [3] was over 100 µM each time.
For `O=C(O)c1c(O)cccc1OCc1ccc(F)cc1`, the 50% cytotoxic concentration (CC50) at 72 h in data set [1] was over 40 µM. For the same compound, the IC50 in data set [2] and in data set [3] was over 100 µM throughout.
In the case of `O=C(O)c1c(O)cccc1OCc1ccc2ccccc2c1`, the CC50 at 72 h in data set [1] was over 40 µM. The IC50 is over 100 µM in data set [2] and 186 µM in data set [3].
Consider `O=C(NO)c1cccc(OCc2ccc(F)cc2)c1O`, for which the IC50 in data set [2] and in data set [3] was over 100 µM throughout.
With `O=C(NO)c1ccc(OCc2ccc(F)cc2)cc1O`, the concentration for half-maximal inhibition (IC50) in data set [2] was over 100 µM; in data set [3], 100 µM.
For `O=C(NO)c1cc(OCc2ccc(F)cc2)ccc1O`, the half-maximal inhibitory concentration (IC50) is over 100 µM in data set [2] and 85 µM in data set [3].
For `O=C(NO)c1c(O)cccc1OCc1ccc(F)cc1`, in that order: over 100 µM and 97 µM.
In the case of `O=C(NCc1ccc(F)cc1)c1cccc(OCc2ccccc2)c1O`, the CC50 at 72 h in data set [1] was over 40 µM. For the same compound, the results for the IC50 in data set [2] and in data set [3] were over 333 µM and 111 µM, respectively.
`O=C(NCc1cccc2ccccc12)c1cccc(O)c1O` gave a CC50 in the data set on NCI-H630 of 21 µM. In addition, the concentration for half-maximal inhibition (IC50) in data set [4] was 34 µM; in data set [2], over 100 µM; in data set [3], 26 µM.
In data set [1], `O=C(NCc1ccc(F)c(F)c1)c1cccc(O)c1O` returned a cytotoxic concentration (CC50) at 72 h of over 40 µM. Besides, the concentration for half-maximal inhibition (IC50) in data set [4] is 56 µM; in data set [2], over 100 µM; in data set [3], 23 µM.
As for `O=C(NCc1ccc2[nH]ccc2c1)c1cccc(O)c1O`, the CC50 at 72 h in data set [1] is over 40 µM. The compound further had a concentration for half-maximal inhibition (IC50) in data set [4] of 45 µM.
In turn, `O=C(NCCc1c[nH]c2ccccc12)c1cccc(O)c1O` registered a cytotoxic concentration (CC50) with NCI-H630 of 15 µM. Also, the figures for the IC50 in data set [4], in data set [2] and in data set [3] were 63 µM, 100 µM and 100 µM, respectively.
`O=C(Nc1ccc2[nH]ccc2c1)c1cccc(O)c1O` yielded a CC50 at 72 h in data set [1] of over 40 µM. Moreover, the IC50 in data set [4] was 88 µM; in data set [2], over 100 µM; in data set [3], 58 µM.
With `O=C(NCc1cccs1)c1cccc(O)c1O`, in data set [1], the CC50 at 72 h was over 40 µM. Further, the concentration for half-maximal inhibition (IC50) in data set [4] was 95 µM; in data set [2] it was 83 µM; in data set [3], 12 µM.
`O=C(NCc1ccco1)c1cccc(O)c1O`: in data set [1], the CC50 at 72 h is over 40 µM. The half-inhibitory concentration (IC50) was determined as 89 µM in data set [4], 90 µM in data set [2] and 15 µM in data set [3].
Consider `O=C(NCc1ccc(-c2cccs2)cc1)c1cccc(O)c1O`, for which, in the data set with NCI-H630, the 50% cytotoxic concentration (CC50) was 15 µM. The IC50 is over 100 µM in data set [4], over 100 µM in data set [2] and 21 µM in data set [3].
`O=C(NC1CCNCC1)c1cccc(O)c1O` returned a CC50 at 72 h in data set [1] of over 10 µM. Besides, the IC50 in data set [4], in data set [2] and in data set [3] was over 100 µM in each case.
`O=C(NC1CCCCC1)c1cccc(O)c1O`: the CC50 at 72 h in data set [1] was over 40 µM. Also, the IC50 in data set [4], in data set [2] and in data set [3] was over 100 µM in each case.
As to `O=C(NCC1CCCCC1)c1cccc(O)c1O`, in the data set with NCI-H630, the 50% cytotoxic concentration (CC50) was determined as 21 µM. The IC50 in data set [4] was over 100 µM; in data set [2], over 100 µM; in data set [3], 18 µM.
On to `CNC(=O)Cc1ccccc1CNC(=O)c1cccc(O)c1O`, for which the 50% cytotoxic concentration (CC50) at 72 h in data set [1] was over 40 µM. Also, the figures for the IC50 in data set [4], in data set [2] and in data set [3] were over 100 µM, over 100 µM and 56 µM, respectively.
Turning to `CNC(=O)c1cc(F)ccc1CNC(=O)c1cccc(O)c1O`, the CC50 at 72 h in data set [1] was over 40 µM. Further, the IC50 was over 100 µM in data set [4], over 100 µM in data set [2] and 100 µM in data set [3].
In turn, `O=C(NCc1ccc(F)cc1)c1cc(S(=O)(=O)N2CCCCC2)cc(O)c1O` came in with a CC50 with NCI-H630 of 13 µM. Moreover, the IC50 is 200 µM in data set [2] and 5 µM in data set [3].
In turn, `CNS(=O)(=O)c1cc(O)c(O)c(C(=O)NCc2ccc(F)cc2)c1` yielded a CC50 at 72 h in data set [1] of over 40 µM. For the same compound, the IC50 in data set [4] was over 100 µM; in data set [2], over 100 µM; in data set [3], 44 µM.
Turning to `CC(C)(C)NS(=O)(=O)c1cc(O)c(O)c(C(=O)NCc2ccc(F)cc2)c1`, in data set [1], the CC50 at 72 h is over 10 µM. Moreover, the concentration for half-maximal inhibition (IC50) in data set [4] is 100 µM; in data set [2] it was 70 µM; in data set [3], 8 µM.
`O=C(NCc1ccco1)c1cc(S(=O)(=O)N2CCCCC2)cc(O)c1O` gave a CC50 in the data set on NCI-H630 of 33 µM. The IC50 in data set [4] was over 100 µM; in data set [2], over 100 µM; in data set [3] it was 13 µM.
As for `O=C(NCc1ccc(C(F)(F)F)cc1)c1cc(S(=O)(=O)N2CCCCC2)cc(O)c1O`, the midpoint of cytotoxicity in the data set on NCI-H630, the CC50, lay at 31 µM. In addition, the 50% inhibitory concentration (IC50) in data set [4] was over 100 µM; in data set [2], 89 µM; in data set [3], 11 µM.
Turning to `O=C(NCC1CCCCC1)c1cc(S(=O)(=O)N2CCCCC2)cc(O)c1O`, in data set [1], the CC50 at 72 h was over 40 µM. Further, the IC50 in data set [4] was 8 µM; in data set [2], 53 µM; in data set [3], 19 µM.
With `O=C(NCc1cccs1)c1cc(S(=O)(=O)N2CCCCC2)cc(O)c1O`, in data set [1], the 50% cytotoxic concentration (CC50) at 72 h was over 40 µM. The half-maximal inhibitory concentration (IC50) in data set [4] was over 50 µM; in data set [2] it was over 100 µM; in data set [3], 44 µM.
With `CS(=O)(=O)Nc1cc(O)c(O)c(C(=O)NCc2ccc(F)cc2)c1`, the figures for the IC50 in data set [4], in data set [2] and in data set [3] were 100 µM, over 100 µM and 34 µM, respectively.
Compound `CC(=O)Nc1cc(O)c(O)c(C(=O)NCc2ccc(F)cc2)c1` yielded a half-maximal cytotoxic concentration (CC50) at 72 h in data set [1] of under 10 µM. The values for the IC50 in data set [4], in data set [2] and in data set [3] were over 100 µM, 55 µM and 14 µM, respectively.
Consider `N#Cc1cc(O)c(O)c(C(=O)NCc2ccc(F)cc2)c1`, for which the CC50 at 72 h in data set [1] was over 10 µM. Besides, the half-maximal inhibitory concentration (IC50) was 75 µM in data set [2] and 22 µM in data set [3].
On to `CN(C)Cc1ccc(C(=O)NCc2ccc(F)cc2)c(O)c1O`, for which the CC50 at 72 h in data set [1] was over 10 µM. The IC50 in data set [4] was over 50 µM; in data set [2], over 100 µM; in data set [3] it was 20 µM.
In the case of `CN(C)Cc1ccc(C(=O)NCc2ccco2)c(O)c1O`, the cytotoxic concentration (CC50) in the data set with NCI-H630 stood at 7 µM. In addition, the half-maximal inhibitory concentration (IC50) in data set [4] was over 50 µM; in data set [2], over 100 µM; in data set [3], 39 µM.
With `COc1cc(S(=O)(=O)N2CCCCC2)cc(C(=O)NCc2ccco2)c1O`, in data set [1], the CC50 at 72 h is over 25 µM. Moreover, the IC50 is 13 µM in data set [4], over 100 µM in data set [2] and over 100 µM in data set [3].
As to `Nc1cccc(C(=O)NCc2ccco2)c1O`, the CC50 at 72 h in data set [1] was over 25 µM. Also, the IC50 in data set [4] was 51 µM; in data set [2], over 100 µM; in data set [3], over 100 µM.
`O=C(NCc1ccc(F)cc1)c1cccc(O)c1O` came in with a CC50 at 72 h in data set [1] of over 40 µM. In addition, the IC50 in data set [4] is over 100 µM; in data set [2], 100 µM; in data set [3], 35 µM.
